Results: ChEMBL document CHEMBL4257471, “Orthoester functionalized N-guanidino derivatives of 1,5-dideoxy-1,5-imino-d-xylitol as pH-responsive inhibitors of β-glucocerebrosidase” (Medchemcomm, 2017)
Substitutions are numbered along the chain they refer to. The source made the active and inactive calls. The rule behind the calls is not given here.

Tests used:
Beta-galactosidase = biological target: T1, Beta-galactosidase (Bos taurus, UniProt Q58D55); assay: Inhibition of bovine liver beta-galactosidase pre-incubated for 5 mins followed by p-nitrophenyl-beta-D-galactopyranoside substrate addition and measured after 30 mins by spectrophotometric assay
T1 sequence (Q58D55 whole entry): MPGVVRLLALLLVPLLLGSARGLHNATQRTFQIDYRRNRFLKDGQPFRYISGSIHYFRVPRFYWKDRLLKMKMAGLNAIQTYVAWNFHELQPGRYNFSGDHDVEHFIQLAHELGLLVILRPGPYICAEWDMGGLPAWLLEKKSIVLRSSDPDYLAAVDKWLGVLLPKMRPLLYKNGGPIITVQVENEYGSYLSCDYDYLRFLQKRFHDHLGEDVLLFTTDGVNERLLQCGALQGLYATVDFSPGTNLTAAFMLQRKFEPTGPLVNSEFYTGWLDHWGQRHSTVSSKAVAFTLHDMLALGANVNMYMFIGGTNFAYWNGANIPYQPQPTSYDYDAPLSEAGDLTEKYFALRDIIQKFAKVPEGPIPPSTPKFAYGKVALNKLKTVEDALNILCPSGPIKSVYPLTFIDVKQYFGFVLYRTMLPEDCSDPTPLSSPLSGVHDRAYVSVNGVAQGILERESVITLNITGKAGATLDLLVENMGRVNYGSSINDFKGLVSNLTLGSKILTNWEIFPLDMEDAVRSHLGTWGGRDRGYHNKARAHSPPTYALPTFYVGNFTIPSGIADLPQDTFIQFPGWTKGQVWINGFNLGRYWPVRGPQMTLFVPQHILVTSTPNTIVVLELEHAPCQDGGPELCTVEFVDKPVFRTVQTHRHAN
How it was run: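 Enzyme at 0.05 U mL⁻¹; p-nitrophenyl-β-D-galactopyranoside substrate, 0.7 mM final, in 100 mM sodium phosphate buffer, pH 7.2. IC50 values in μM from triple independent duplicate analysis.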

Galactocerebrosidase = biological target: T2, Galactocerebrosidase (Homo sapiens, UniProt P54803); assay: Inhibition of recombinant human GALC at pH 5.2 pre-incubated for 10 mins followed by 4-methylumbelliferyl-beta-D-galactopyranoside substrate addition and measured after 20 mins by fluorescence assay
T2 sequence (P54803 whole entry): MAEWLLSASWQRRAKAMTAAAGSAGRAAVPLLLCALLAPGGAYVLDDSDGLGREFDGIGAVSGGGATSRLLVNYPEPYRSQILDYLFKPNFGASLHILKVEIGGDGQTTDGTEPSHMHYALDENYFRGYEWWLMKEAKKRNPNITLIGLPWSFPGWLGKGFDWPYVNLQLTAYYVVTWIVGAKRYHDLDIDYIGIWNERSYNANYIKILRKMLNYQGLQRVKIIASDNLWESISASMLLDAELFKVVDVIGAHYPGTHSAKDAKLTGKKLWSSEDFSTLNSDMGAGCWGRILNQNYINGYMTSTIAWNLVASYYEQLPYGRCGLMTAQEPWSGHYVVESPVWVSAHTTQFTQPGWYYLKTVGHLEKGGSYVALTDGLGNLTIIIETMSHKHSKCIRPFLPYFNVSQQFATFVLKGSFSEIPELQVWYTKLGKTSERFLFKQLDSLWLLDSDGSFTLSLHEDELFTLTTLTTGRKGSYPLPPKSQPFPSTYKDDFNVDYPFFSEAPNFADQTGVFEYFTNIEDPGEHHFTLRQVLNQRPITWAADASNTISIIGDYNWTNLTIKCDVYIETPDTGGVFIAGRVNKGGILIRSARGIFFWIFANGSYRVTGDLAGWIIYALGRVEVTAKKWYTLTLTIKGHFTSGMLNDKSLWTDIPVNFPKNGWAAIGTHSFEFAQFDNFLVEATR
How it was run: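 Human recombinant enzyme assayed with 4-methylumbelliferyl-β-D-galactopyranoside substrate. IC50 values in μM, averaged from triple independent duplicate analysis.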

Alpha-galactosidase = Alpha-galactosidase (Coffea arabica, UniProt Q42656); assay: Inhibition of green coffee beans alpha-galactosidase pre-incubated for 5 mins followed by p-nitrophenyl-alpha-D-galactopyranoside substrate addition and measured after 30 mins by spectrophotometric assay
Sequence of Alpha-galactosidase (Q42656 whole entry): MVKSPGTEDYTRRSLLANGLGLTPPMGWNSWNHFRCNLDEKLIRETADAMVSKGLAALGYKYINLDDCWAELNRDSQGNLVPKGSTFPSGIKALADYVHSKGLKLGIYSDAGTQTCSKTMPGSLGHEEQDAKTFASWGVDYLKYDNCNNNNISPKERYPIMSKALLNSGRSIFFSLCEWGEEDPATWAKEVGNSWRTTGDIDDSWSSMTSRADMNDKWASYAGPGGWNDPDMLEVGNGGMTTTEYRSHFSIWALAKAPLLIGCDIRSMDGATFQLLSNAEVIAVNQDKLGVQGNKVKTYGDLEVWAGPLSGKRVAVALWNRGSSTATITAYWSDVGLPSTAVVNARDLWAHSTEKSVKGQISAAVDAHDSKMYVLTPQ
How it was run: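 Enzyme at 0.05 U mL⁻¹ with p-nitrophenyl-α-D-galactopyranoside, 0.7 mM final, in sodium phosphate buffer (100 mM, pH 6.8). IC50 values in μM are averages of triple independent duplicate runs.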

[1] = Inhibition of Penicillium decumbens naringinase pre-incubated for 5 mins followed by p-nitrophenyl-beta-D-glucopyranoside substrate addition and measured after 30 mins by spectrophotometric assay
How it was run: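 Enzyme at 0.06 U mL⁻¹; substrate p-nitrophenyl-β-D-glucopyranoside at 0.7 mM final in 100 mM sodium acetate buffer, pH 5.0. IC50 values in μM, averaged from triple independent duplicate runs.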

[2] = Inhibition of almond beta-glucosidase pre-incubated for 5 mins followed by p-nitrophenyl-beta-D-glucopyranoside substrate addition and measured after 30 mins by spectrophotometric assay; design: species or system Prunus dulcis
How it was run: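 Enzyme at 0.05 U mL⁻¹ with p-nitrophenyl-β-D-glucopyranoside, 0.7 mM final, in 100 mM sodium acetate, pH 5.0. IC50 values in μM are means of triple independent duplicate analyses.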

[3] = Inhibition of yeast alpha-glucosidase pre-incubated for 5 mins followed by p-nitrophenyl-alpha-D-glucopyranoside substrate addition and measured after 30 mins by spectrophotometric assay; design: species or system Saccharomyces cerevisiae
How it was run: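 Enzyme at 0.05 U mL⁻¹; p-nitrophenyl-α-D-glucopyranoside substrate at 0.7 mM final in 100 mM sodium phosphate, pH 7.2. IC50 values in μM averaged from triple independent duplicate analysis.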

[4] = Drug degradation in aqueous solution at room temperature after 6 days; assay type: physicochemical; conditions: read-out: Drug degradation
[5] = biological target: T3, Lysosomal acid glucosylceramidase (Homo sapiens, UniProt P04062); assay: Inhibition of recombinant human GBA pre-incubated for 30 mins followed by 4-methylumbelliferyl-beta-D-glucopyranoside substrate addition and measured after 10 mins using compound incubated at pH 5.2 for 24 hrs prior to test by fluorescence assay
T3 sequence (P04062 whole entry): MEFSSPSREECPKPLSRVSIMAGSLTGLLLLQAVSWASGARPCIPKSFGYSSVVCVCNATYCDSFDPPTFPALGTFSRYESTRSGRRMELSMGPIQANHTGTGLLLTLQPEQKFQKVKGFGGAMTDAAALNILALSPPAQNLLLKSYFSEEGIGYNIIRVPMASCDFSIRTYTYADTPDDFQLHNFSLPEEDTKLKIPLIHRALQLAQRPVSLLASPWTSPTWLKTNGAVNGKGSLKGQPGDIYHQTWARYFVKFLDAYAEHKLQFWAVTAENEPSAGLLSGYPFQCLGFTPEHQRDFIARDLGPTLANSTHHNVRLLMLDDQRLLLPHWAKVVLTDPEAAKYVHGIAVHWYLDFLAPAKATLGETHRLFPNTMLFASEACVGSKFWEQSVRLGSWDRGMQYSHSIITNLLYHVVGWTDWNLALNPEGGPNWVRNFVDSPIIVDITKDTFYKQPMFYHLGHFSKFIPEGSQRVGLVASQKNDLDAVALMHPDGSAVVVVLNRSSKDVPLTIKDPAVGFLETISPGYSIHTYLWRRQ

[6] = tested on: T4, Lysosomal acid glucosylceramidase (Homo sapiens), P04062 [L483P]; assay: Chaperone activity at GBA L444P mutant in Gaucher disease patient-derived fibroblasts assessed as restoration of enzyme activity at 1 to 10000 nM after 4 days by 4-methylumbelliferyl-beta-D-glucopyranoside substrate based fluorescence assay
T4 sequence (whole entry): T3 sequence (P04062 whole entry) with L483P

[7] = tested on: T5, Lysosomal acid glucosylceramidase (Homo sapiens), P04062 [N409S]; assay: Chaperone activity at GBA N370S mutant in Gaucher disease patient-derived fibroblasts assessed as restoration of enzyme activity at 1 to 10000 nM after 4 days by 4-methylumbelliferyl-beta-D-glucopyranoside substrate based fluorescence assay
T5 sequence (whole entry): T3 sequence (P04062 whole entry) with N409S

[8] = biological target: T3, Lysosomal acid glucosylceramidase; assay: Inhibition of recombinant human GBA pre-incubated for 30 mins followed by 4-methylumbelliferyl-beta-D-glucopyranoside substrate addition and measured after 10 mins using compound incubated at pH 7 buffer for 24 hrs prior to test by fluorescence assay

| IC50 (Beta-galactosidase) [µM] | IC50 (Galactocerebrosidase) [µM] | IC50 (Alpha-galactosidase) [µM] | IC50 [1] [µM] | IC50 [2] [µM] | IC50 [3] [µM] | degraded at 144 h [4] [%] | IC50 [5] [µM] | Activity [6] | Activity [7] | IC50 [8] [µM] | Compound |
| --- | --- | --- | --- | --- | --- | --- | --- | --- | --- | --- | --- |
| > 30 | > 30 | > 30 | 0.085 | > 30 | > 30 | – | – | – | – | – | CCCCCCCCCN1C[C@H](O)[C@@H](O)[C@H](O)[C@H]1CO |
| > 30 | > 30 | > 30 | > 30 | 14.6 | > 30 | < 3 | > 30 | inactive | Active | 0.025 | CCCCCCCCOC1OCC(CNC(=N)N2C[C@@H](O)[C@H](O)[C@@H](O)C2)O1 (stereo partly drawn) |
| – | – | – | – | – | – | – | – | – | Active | – | OC[C@H]1CNC[C@@H](O)[C@@H]1O |
| > 30 | > 30 | > 30 | > 30 | 19.2 | > 30 | < 3 | > 30 | – | Active | 2.56 | CCCCOC1OCC(CNC(=N)N2C[C@@H](O)[C@H](O)[C@@H](O)C2)O1 (stereo partly drawn) |
